From publication PMC10073337 (Biochemistry, 2023)
Marks after values point to notes of the source that are not given here.

Key:
HsIYD containing FMNox = biological target: T1, HsIYD containing FMNox (Homo sapiens, UniProt Q6PHW0); assay: Binding affinity to HsIYD containing oxidized FMN
T1 sequence (Q6PHW0 with tags, fused parts or gaps): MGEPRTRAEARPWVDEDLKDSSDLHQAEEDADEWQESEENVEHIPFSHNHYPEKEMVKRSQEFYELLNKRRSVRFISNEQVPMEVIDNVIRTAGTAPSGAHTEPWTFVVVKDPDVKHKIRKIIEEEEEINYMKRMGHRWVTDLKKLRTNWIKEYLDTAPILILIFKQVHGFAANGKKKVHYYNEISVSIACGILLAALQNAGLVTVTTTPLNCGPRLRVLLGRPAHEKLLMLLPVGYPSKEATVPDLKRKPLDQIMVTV
Summary of the method: (§1)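 HsIYD (residues 2–31 removed) was expressed as a SUMO fusion and purified by Ni2+ affinity and size exclusion. HhIYD carried a C-terminal His6 tag and was purified by Ni2+ affinity. Ligand was titrated into 3 μM enzyme in 110 mM potassium phosphate pH 7.4, stirred, at 25 °C. Flavin fluorescence (ex 450, em 516 nm) was read 2 min after each addition. Kd was fitted from fractional remaining fluorescence versus total enzyme and ligand.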

HhIYD containing FMNox = biological target: T2, HhIYD containing FMNox (Haliscomenobacter hydrossis, UniProt F4KU78); assay: Binding affinity to HhIYD containing oxidized FMN
T2 sequence (F4KU78 1-222): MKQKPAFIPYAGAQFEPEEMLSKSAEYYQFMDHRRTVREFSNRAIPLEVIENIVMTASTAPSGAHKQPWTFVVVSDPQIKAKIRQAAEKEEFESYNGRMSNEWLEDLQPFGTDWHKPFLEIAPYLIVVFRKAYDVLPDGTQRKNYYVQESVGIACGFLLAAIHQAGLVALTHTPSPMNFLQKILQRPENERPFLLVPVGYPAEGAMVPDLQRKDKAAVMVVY
Summary of the method: as §1

[1] = biological target: T3, HsIYD reconstituted with FMN analogues (Homo sapiens, UniProt Q6PHW0); assay type: biochemical; conditions: I-Tyr as substrate, HsIYD reconstituted with the cofactor, pH 7.4
T3 sequence (Q6PHW0 with tags, fused parts or gaps): T1 sequence (Q6PHW0 with tags, fused parts or gaps)
Summary of the method: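 FMN was stripped from column-bound SUMO–HsIYD with 0.6 to 1.5 M guanidinium HCl, then the gradient was reversed. The protein was loaded with 200 μM flavin analogue for 4 h at 4 °C and washed. It was eluted with 250 mM imidazole, the tag was cleaved, and size exclusion followed. Turnover used 70–80 nM enzyme, 100 mM potassium phosphate pH 7.4, 0.5% dithionite and 25 °C, with HPLC product detection.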

[2] = free in neutral aqueous solution at 25 °C; cited from earlier work
HhIYD = biological target: T4, HhIYD (Haliscomenobacter hydrossis, UniProt F4KU78); assay: Competitive inhibition of I-Tyr dehalogenation by HhIYD; assay type: biochemical
T4 sequence (F4KU78 1-222): T2 sequence (F4KU78 1-222)
Summary of the method: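 His6-tagged HhIYD (70–80 nM final) was incubated with I-Tyr in 111 mM potassium phosphate pH 7.4 at 25 °C. Dithionite (5% in 5% sodium bicarbonate) was added at one-tenth volume as reductant. Deiodinated product was quantified by reverse-phase C18 HPLC. The test compound was included as a competitive inhibitor, giving Ki against the reduced enzyme.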

[3] = cited from earlier work
[4] = Estimated phenol pKa and phenolate fraction of substrates; assay type: physicochemical; conditions: assay conditions of pH 7.4, based on estimated pKa
[5] = biological target: T5, IYD from Haliscomenobacter hydrossis (HhIYD) (Haliscomenobacter hydrossis, UniProt F4KU78); assay: Catalytic deiodination; assay type: biochemical; conditions: I-Tyr turnover, pL 7.4, 100 mM potassium phosphate
T5 sequence (F4KU78 1-222): T2 sequence (F4KU78 1-222)

[6] = biological target: T6, Iodotyrosine deiodinase (Human, HsIYD) (Homo sapiens, UniProt Q6PHW0); assay: Catalytic deiodination; assay type: biochemical; conditions: 100 mM potassium phosphate pH 7.4, 0.5% sodium dithionite
T6 sequence (Q6PHW0 with tags, fused parts or gaps): T1 sequence (Q6PHW0 with tags, fused parts or gaps)

Kd (HsIYD containing FMNox) | Kd (HhIYD containing FMNox) | kcat [1] | SMILES | redox potential [2] | further results
6.3 ± 0.3 µM | 4.3 ± 0.4 µM | – | COc1cc(C[C@H](N)C(=O)O)cc(I)c1O [I-MeO-Tyr, 3-iodo-5-methoxytyrosine] | – | –
7 ± 0.03 µM | 7.3 ± 0.4 µM | – | N#Cc1cc(C[C@H](N)C(=O)O)cc(I)c1O [I-CN-Tyr, 3-cyano-5-iodotyrosine] | – | fraction existing in phenolate form [4]: 98%
2.6 ± 0.03 µM | 1.7 ± 0.1 µM | – | Cc1cc(C[C@H](N)C(=O)O)cc(I)c1O [I-Me-Tyr, 3-Iodo-5-methyltyrosine] | – | fraction existing in phenolate form [4]: 3.4%
– | – | 5.2 ± 0.2 s^−1 × 10^−2 | Cc1cc2nc3c(=O)[nH]c(=O)nc-3n(C[C@H](O)[C@H](O)[C@H](O)COP(=O)(O)O)c2cc1C [FMN, Flavin Mononucleotide] | −205^d mV | –
0.9 ± 0.1 µM | 6.9 ± 0.3 µM | – | N[C@@H](Cc1cc(F)c(O)c(I)c1)C(=O)O [I-F-Tyr, 3-fluoro-5-iodotyrosine] | – | –

Further lines, the molecule ahead of its results:

SMILES | Kd (HsIYD containing FMNox) | Kd (HhIYD containing FMNox) | kcat [1] | redox potential [2] | further results
Cc1cc2c(cc1Cl)nc1c(=O)[nH]c(=O)nc-1n2C[C@H](O)[C@H](O)[C@H](O)COP(=O)(O)O [7-Cl-FMN] | – | – | 3.3 ± 0.2 s^−1 × 10^−2 | −128^d mV | –
N[C@@H](Cc1ccc(O)c(F)c1)C(=O)O [fluorotyrosine, 3-fluorotyrosine] | – | – | – | – | Ki (HhIYD): 10.7 ± 0.1 µM
N[C@@H](Cc1cc(I)c(O)c(I)c1)C(=O)O [I2-Tyr, diiodotyrosine] | – | – | – | – | pKa of the α-ammonium group [3]: 7.8
N[C@@H](Cc1ccc(O)c(I)c1)C(=O)O [I-Tyr, iodotyrosine] | – | – | – | – | Km ([5]; D2O): 12 ± 4 µM; kcat ([5]; D2O): 0.41 ± 0.05 s⁻¹; Km ([5]; H2O, 9% glycerol): 13 ± 4 µM; kcat ([5]; H2O, 9% glycerol): 0.39 ± 0.05 s⁻¹; Km ([5]; H2O): 23 ± 4 µM; kcat ([5]; H2O): 0.64 ± 0.08 s⁻¹; Km [6]: 19 ± 3 µM; kcat [6]: 0.12 ± 0.008 s⁻¹
COc1cc2c(cc1C)nc1c(=O)[nH]c(=O)nc-1n2C[C@H](O)[C@H](O)[C@H](O)COP(=O)(O)O [8-MeO-FMN, 8-methoxy-desmethylFMN] | – | – | 9.0 ± 0.3 s^−1 × 10^−2 | −260^c mV | –
